Measurements as given in ChEMBL document CHEMBL1155269, “Synthesis and antibacterial activity of some new heterocycles incorporating phthalazine” (2009).

Assays:
Bacillus thuringiensis = experiment: Antibacterial activity against Bacillus thuringiensis at 2 mg/ml after 24 hrs by agar diffusion assay; assay type: functional; settings: read-out: DIZ
Summary of the method: (§1)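 Agar diffusion; compounds applied as 2 mg ml−1 solutions in DMSO to agar media seeded with the test bacterium (cultures maintained on nutrient agar). DMSO-only control included for each organism; ampicillin and chloramphenicol references at 2 mg ml−1. Plates incubated 24 h at 30 °C, then inhibition zone diameter (mm) measured.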

Escherichia coli = experiment: Antibacterial activity against Escherichia coli at 2 mg/ml after 24 hrs by agar diffusion assay; assay type: functional; settings: read-out: DIZ; summary of the method: as §1

SMILES | zone of inhibition at 2000 µg/mL (Bacillus thuringiensis) [mm] | zone of inhibition at 2000 µg/mL (Escherichia coli) [mm]
N#CC(Br)(Br)C(=O)N1NC(=O)C2C3c4ccccc4C(c4ccccc43)C2C1=O (centres undefined) | 27 | 29
N#CC(Br)C(=O)N1NC(=O)C2C3c4ccccc4C(c4ccccc43)C2C1=O (centres undefined) | 16 | 20
N=c1oc2ccccc2cc1C(=O)N1NC(=O)C2C3c4ccccc4C(c4ccccc43)C2C1=O (centres undefined) | 20 | 12
CC1=Nc2c(s/c(=N\N)n2-c2ccccc2)C(=O)N2C(=O)C3C4c5ccccc5C(c5ccccc54)C3C(=O)N12 (centres undefined) | 19 | 13
CS/C(Nc1ccccc1)=C(/C#N)C(=O)N1NC(=O)C2C3c4ccccc4C(c4ccccc43)C2C1=O (centres undefined) | 26 | 30
Nc1c(C(=O)N2NC(=O)C3C4c5ccccc5C(c5ccccc54)C3C2=O)sc(=S)n1-c1ccccc1 (centres undefined) | 16 | 11
Cc1cc(C)c2c(N/N=C(\C#N)C(=O)N3NC(=O)C4C5c6ccccc6C(c6ccccc65)C4C3=O)n[nH]c2n1 (centres undefined) | 20 | 30
CC1=Nc2c(sc(=S)n2-c2ccccc2)C(=O)N2C(=O)C3C4c5ccccc5C(c5ccccc54)C3C(=O)N12 (centres undefined) | 16 | 11
O=C(N[C@H](CO)[C@H](O)c1ccc([N+](=O)[O-])cc1)C(Cl)Cl [CHLORAMPHENICOL] | 20 | 23
CC1(C)S[C@@H]2[C@H](NC(=O)[C@H](N)c3ccccc3)C(=O)N2[C@H]1C(=O)O [AMPICILLIN] | 19 | 18
CSC(=S)C(C#N)C(=O)N1NC(=O)C2C3c4ccccc4C(c4ccccc43)C2C1=O (centres undefined) | 22 | 22
N#CC(C(=O)N1NC(=O)C2C3c4ccccc4C(c4ccccc43)C2C1=O)=C1SCCCS1 (centres undefined) | 15 | 16
O=C1NN(C(=O)c2cc3ccccc3oc2=O)C(=O)C2C3c4ccccc4C(c4ccccc43)C12 (centres undefined) | 16 | 15
O=C1C2C3c4ccccc4C(c4ccccc43)C2C(=O)N2C(=O)c3sc(=S)n(-c4ccccc4)c3N=CN12 (centres undefined) | 13 | 12
N#CC(C(=O)N1NC(=O)C2C3c4ccccc4C(c4ccccc43)C2C1=O)=C1SCCS1 (centres undefined) | 13 | 
